Compound activity as filed in PubChem BioAssay.
Compounds with a hit are over-represented: about 2.9% of the library has one in this group of screens.
PAX8 inh HTS: inhibitors of PAX8-driven TPO luciferase reporter, primary screen, RMG-I cells, single concentration | 360,000 compounds, 1.2% hits | AID 652154, 2013 | SteadyGlo, 24 h | inhibition, % at 12.6 µM;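 active means mean replicate inhibition at least 60% with every replicate also reaching 60%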;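 further: luciferase light reporting Pax8 driven TPO promoter activity; plate controls were median of neutral control wells for no effect and mitoxantrone controls for full effect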
dFosB activator: activators of delta FosB homodimer, primary screen, biochemical, fluorescence polarization, TAMRA-CDK5 oligo, single point; purified delta FosB; percent of positive-control signal above neutral wells; activation, % at 25 µM; 340,000 compounds, 0.99% hits; AID 493131, 2011;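 active means mean activation above about 17%, with every replicate also reaching it, limit read from the data, passing the limit was not always enough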
CDK5 inh: inhibitors of human CDK5/p35 kinase, primary screen, biochemical, single concentration; Cyclin-dependent kinase 5 (Homo sapiens) + Cyclin-dependent kinase 5 activator 1 (Homo …; Recombinant CDK5/p35, ADP-Glo luminescence, 60 min; inhibition, % at 10 µM; 330,000 compounds, 0.01% hits; AID 488839, 2010;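 active means highest replicate inhibition of at least 50% and at least 75% of replicates reaching 50%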;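 further: plate controls were DMSO neutral control for no effect and GW8510 at 10 µM for full effect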
Target sequence (Q00535 whole entry, looked up): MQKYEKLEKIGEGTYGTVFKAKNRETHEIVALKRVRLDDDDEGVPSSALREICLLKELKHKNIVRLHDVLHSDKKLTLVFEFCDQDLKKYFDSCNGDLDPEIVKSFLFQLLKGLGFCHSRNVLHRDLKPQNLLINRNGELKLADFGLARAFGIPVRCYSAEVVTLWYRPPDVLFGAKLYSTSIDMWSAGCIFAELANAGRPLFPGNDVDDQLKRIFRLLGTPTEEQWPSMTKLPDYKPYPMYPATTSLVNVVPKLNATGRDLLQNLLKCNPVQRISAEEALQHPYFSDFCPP
Target sequence (Q15078 whole entry, looked up): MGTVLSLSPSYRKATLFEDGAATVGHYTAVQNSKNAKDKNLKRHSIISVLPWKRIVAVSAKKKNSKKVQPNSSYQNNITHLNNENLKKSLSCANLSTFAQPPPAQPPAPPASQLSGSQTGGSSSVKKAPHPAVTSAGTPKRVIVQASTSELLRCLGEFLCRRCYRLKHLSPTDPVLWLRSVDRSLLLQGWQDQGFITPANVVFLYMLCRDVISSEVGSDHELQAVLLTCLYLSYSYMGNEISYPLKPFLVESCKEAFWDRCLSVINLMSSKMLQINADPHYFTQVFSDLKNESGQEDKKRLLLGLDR
HIV Env fusion: inhibitors of HIV-1 Env-driven cell-cell fusion, primary screen, HeLa-JRFL effector, CEM21 target cells, luciferase. AID 651610, 2012. inhibition, % at 12.3 µM. 360,000 compounds, 1.1% hits;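 active means mean replicate inhibition score of at least 50 and every replicate individually at or above 50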;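 further: 0% = plate neutral controls and 100% = maraviroc near 300 nM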
GSIS activator: GLuc luminescence reporter in INS-1E cells, primary screen for activators of glucose-dependent secretion of insulin; INS-1E GLuc reporter insulin secretion, 2-3 h; activation, % at 16.6 µM; 370,000 compounds, 0.61% hits;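 active means lowest replicate activation of at least 40%, so every replicate reaches that level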;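 further: 0% = median of neutral control wells and 100% = median of IBMX positive control wells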
Cneo AK release: Cryptococcus neoformans cell lysis inducers, primary screen, AK release luminescence, single concentration | C. neoformans lysis, adenylate kinase release luminescence, 4 h; normalised: neutral wells 0, clomiphene wells 100 | lysis activity, % at 15 µM | 360,000 compounds, 0.2% hits;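 active means mean lysis activity across replicates of at least 80%, whatever share of replicates individually reach that level; inactive means mean lysis activity below 80%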
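Material – log-phase Cryptococcus neoformans yeast cells · Input – 5 × 10^6 yeast cells/mL · Medium – fresh YPD growth medium · Doses – single compound concentration per well · Timing – static 4 h at 37 °C with compound, 1 h detection · Detection – adenylate kinase release luminescence · Read-out – signal increase indicating cell lysis · Control set – Clomiphene as positive lysis control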
* hit, by the source's call; i = inactive; x = not tested or not shown; [ ] = dose if it differs, or a comment.

SMILES | PAX8 inh HTS | dFosB activator | CDK5 inh | HIV Env fusion | GSIS activator | Cneo AK release
CN(C)CC#Cc1ccc([C@H]2[C@H]3CN(C(=O)c4ccc(F)cc4)CC(=O)N3[C@H]2CO)cc1 | 8 | x | x | x | -1 | x
O=C(Cc1ccccc1)N[C@H]1C=C[C@@H](CC(=O)N2CCOCC2)O[C@@H]1CO | -27 | x | x | 3[16.7 µM] | 12 | 95*
N#Cc1sc2nccc(Nc3ccccc3)c2c1N | -4 | x | x | 62* | x | -1
C[C@@H]1CCCCO[C@H](CN(C)S(=O)(=O)c2ccccc2)[C@@H](C)CN([C@@H](C)CO)C(=O)c2cc(NC(=O)Nc3ccccc3)ccc2O1 | 17 | x | x | -19[16.7 µM] | -2 | -4
COc1ccc(CCNS(=O)(=O)c2cn(C)cn2)cc1OC | -26 | -1 | 0 | 1 | 44* | 0
O=C(Nc1ccc([N+](=O)[O-])cc1)C(=O)Nc1cccc(C(=O)O)c1 | 101* | -4 | 1 | 115* | -11 | -14
CC1(C)Cc2cccc(Oc3cc(NN4CCCCC4)c([N+](=O)[O-])cc3[N+](=O)[O-])c2O1 | 6 | -3 | 0 | 72* | 17 | 0
O=C(Nc1nc2ccccc2n1CCOc1ccc(Cl)cc1)c1ccco1 | x | 1 | 0 | x | x | 3
Cc1ccc(-n2nnnc2-c2cnn(-c3ccc(F)cc3)c2C(F)(F)F)cc1 | 17 | -7 | 0 | 96* | x | 2
C[C@@H]1CN([C@H](C)CO)C(=O)c2cc(NS(=O)(=O)c3cccs3)ccc2O[C@H]1CN(C)S(=O)(=O)c1cccs1 | -30 | x | x | -8[16.7 µM] | 0 | x
O=C(Nc1ccc2c(c1)[C@@H]1C[C@H](CC(=O)N3CCc4ccccc4C3)O[C@H](CO)[C@@H]1O2)Nc1ccccc1F | 25 | x | x | 4[16.7 µM] | -15 | 1
CN(C)CCNc1ncnc2c1sc1nc(N3CCOCC3)c3c(c12)CC(C)(C)SC3 | 48 | -32 | -1 | 46 | x | 0
COc1cc(C(=O)NCC2CCCO2)ccc1OCc1ccc(Cl)cc1Cl (configuration not stated) | -1 | -23 | 0 | 67* | -23 | x
COc1ccccc1S(=O)(=O)N1CC[C@@H]2[C@H]1c1cc(-c3ccccc3F)ccc1N(C)[C@H]2CO | -10 | x | x | x | 7 | 8
COc1ccc2c3c([nH]c2c1)[C@@H](CO)N(S(C)(=O)=O)CC31CCN(C(=O)c2ccccc2)CC1 | x | x | x | x | 7 | x
CC(C)(C(=O)N1CCC1(C)C(=O)NS(=O)(=O)c1cccc(Cl)c1)c1ccccc1 (configuration not stated) | 1 | x | x | -15 | 41* | -1
COc1ccc(/C=C2\SC(=O)N(CCCC(=O)Nc3ccc(C(=O)O)cc3)C2=O)cc1OC | 0 | -8 | -2 | 1 | -8 | -2
Cc1cc(/C=C2/SC(=O)N(CC(=O)N3CCOCC3)C2=O)c(C)n1-c1ccccc1F | -35 | 1 | -1 | -13 | 52* | x
Cc1ccc(S(=O)(=O)Nc2cc(Cl)c(O)c3ncccc23)cc1 | 84* | -9 | -8 | 54 | -24 | -5
CNC[C@H]1Oc2ccc(NC(=O)NC3CCCCC3)cc2C(=O)N([C@@H](C)CO)C[C@@H]1C | 6 | x | x | x | 32 | 0
C[C@H](CO)N1C[C@H](C)[C@@H](CN(C)C(=O)NC2CCCCC2)Oc2ccc(NS(=O)(=O)c3cccs3)cc2CC1=O | x | x | x | 0[16.7 µM] | 1 | -1
COc1cccc(C#Cc2ccc([C@H]3[C@@H](CO)N(C(=O)C4CCCC4)[C@H]3C#N)cc2)c1 | 82* | x | x | 69*[16.7 µM] | -15 | x
COc1ccc(OC)c(-c2nnc3n2N=C(c2ccc(OC)c(OC)c2)CS3)c1 | 53 | 2 | -1 | i | 80* | 2
Cc1cc(=O)[nH]c(N/N=C/c2c(C)nn(-c3ccccc3)c2C)n1 | -6 | 1 | 0 | -7 | 9 | 2
COc1cccc(CNC(=O)C[C@@H]2C=C[C@H](NC(=O)C3CCC3)[C@H](CO)O2)c1 | -17 | x | x | 65*[16.7 µM] | 17 | -15
SMILES | PAX8 inh HTS | dFosB activator | CDK5 inh | HIV Env fusion | GSIS activator | Cneo AK release
C[C@@H]1CCCCO[C@H](CN(C)C(=O)Nc2ccc(F)cc2)[C@H](C)CN([C@@H](C)CO)C(=O)c2cc(NS(=O)(=O)c3ccc(Cl)cc3)ccc2O1 | 0 | x | x | -89[16.7 µM] | 1 | 94*
CC(NCCCOc1cccc2ccccc12)c1ccccc1 (configuration not stated) | 7 | 3 | 1 | 75* | 20 | 8
COc1ccc(S(=O)(=O)N2CCC(NC(=O)OCc3c(Cl)cccc3Cl)CC2)cc1 | 29 | 0 | 0 | -103 | x | 1
COc1ccc(-c2ccc3c(c2)[C@H]2[C@H](CCN2C(=O)c2ccccc2F)[C@H](CO)N3C)cc1 | 47 | x | x | x | -11 | -5
CC(C)(O)C#Cc1ccc([C@@H]2[C@@H](CO)N3CCCCN(C(=O)c4cccc(F)c4)C[C@@H]23)cc1 | -13 | x | x | x | 21 | 1
COc1ccccc1C(=O)N1C[C@H]2[C@@H](c3ccccc31)[C@@H](CO)N2C(=O)Cc1ccccc1 | -5 | x | x | x | 10 | 101*
C[C@H](CO)N1C[C@H](C)[C@@H](CN(C)Cc2ccccc2)Oc2ncc(-c3cccc(C#N)c3)cc2C1=O | -28 | x | x | -6[16.7 µM] | 1 | -6
O=C1c2cccc3cccc(c23)C(=O)N1CCO | -23 | x | x | -41 | 32 | 1
COc1ccccc1N1CCN(CCOc2c(OC)cccc2OC)CC1 | x | 3 | 3 | 63* | x | x
CCc1cc2ccccc2nc1SCC(=O)Nc1cc(C)on1 | x | -5 | 1 | x | x | 3
C[C@H](O)C#Cc1ccc2c(c1)O[C@H](CN(C)C(=O)C1CCCCC1)[C@H](C)CN([C@@H](C)CO)S2(=O)=O | x | x | x | 2[16.7 µM] | -4 | 94*
CC(=O)Nc1ccc2c(c1)C(=O)N(C)[C@@H]1CC[C@@H](CC(=O)NC3CCCCC3)O[C@H]1CO2 | -1 | x | x | 12[16.7 µM] | 0 | -4
Cc1ccc(S(=O)(=O)N(C)C[C@@H]2OCCCC[C@H](C)Oc3ccc(NC(=O)Nc4cccc5ccccc45)cc3C(=O)N([C@H](C)CO)C[C@@H]2C)cc1 | -1 | x | x | -40[16.7 µM] | 42 | 48
COc1ccc(C(CC(=O)Nc2cc([N+](=O)[O-])ccc2OC)c2ccccc2)cc1 (configuration not stated) | 38 | -13 | -2 | 79* | -1 | 1
C[C@@H]1CN([C@H](C)CO)S(=O)(=O)c2ccc(C#C[C@@H](C)O)cc2O[C@H]1CN(C)C | -2 | x | x | -27[16.7 µM] | 8 | 0
Cc1cc(C)c2c(N)c(C(=O)c3ccc(Cl)cc3)sc2n1 | -29 | 5 | 3 | 20 | 2 | 7
